In ChEMBL document CHEMBL1150675, “Chemical constituents of Calophyllum brasiliense. 2. Structure of three new coumarins and cancer chemopreventive activity of 4-substituted coumarins” (J Nat Prod, 2003):

Tests used:
Raji [1] = assay: Inhibition of TPA-induced EBV-early antigen activation in human Raji cells assessed as early antigen activation at 32 nmol after 48 hrs relative to control; type: cell-based; design: scale not given: the % may be the effect or the level left; settings: human gammaherpesvirus 4
Procedure, shortened: (§1)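 Raji cells at 10^6 cells/mL are harvested and induced in RPMI 1640/10% FCS with 4 mM n-butyric acid and 32 pmol TPA (20 ng/mL). Compound is added in DMSO at 32, 16, 3.2 or 0.32 nmol (mol ratio to TPA). After 48 h at 37 °C, EA-positive cells are counted blind (≥500 cells) as % versus TPA-only control ± SD. IC50 is the mol ratio to TPA giving 50% inhibition.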

Raji [2] = assay: Inhibition of TPA-induced EBV-early antigen activation in human Raji cells assessed as early antigen activation at 16 nmol after 48 hrs relative to control; type: cell-based; design: scale not given: the % may be the effect or the level left; settings: human gammaherpesvirus 4; procedure, shortened: as §1
Raji [3] = assay: Inhibition of TPA-induced EBV-early antigen activation in human Raji cells assessed as early antigen activation at 3.2 nmol after 48 hrs relative to control; type: cell-based; design: scale not given: the % may be the effect or the level left; settings: human gammaherpesvirus 4; procedure, shortened: as §1
Raji [4] = assay: Inhibition of TPA-induced EBV-early antigen activation in human Raji cells assessed as early antigen activation at 0.32 nmol after 48 hrs relative to control; type: cell-based; design: scale not given: the % may be the effect or the level left; settings: human gammaherpesvirus 4; procedure, shortened: as §1
[5] = Inhibition of TPA-induced EBV-early antigen activation in human Raji cells assessed as early antigen activation after 48 hrs relative to control; type: cell-based, human gammaherpesvirus 4; procedure, shortened: as §1
[6] = Cytotoxicity against human Raji cells assessed as cell viability at 32 nmol after 48 hrs by trypan blue staining; type: cell-based; settings: read-out: Activity
Procedure, shortened: (§2)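 Raji cells grown to 106 cells/mL, pelleted and resuspended in RPMI 1640 with 10% FCS plus 4 mM n-butyric acid and 32 pmol TPA (20 ng/mL in DMSO), with test compound in DMSO (32, 16, 3.2 or 0.32 nmol; 1000–10 mol ratio/TPA). Viability counted after 48 h at 37 °C by hemocytometer with Trypan Blue; at least 60% survival required.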

[7] = Cytotoxicity against human Raji cells assessed as cell viability at 16 nmol after 48 hrs by trypan blue staining; type: cell-based; settings: read-out: Activity; procedure, shortened: as §2
[8] = Cytotoxicity against human Raji cells assessed as cell viability at 3.2 nmol after 48 hrs by trypan blue staining; type: cell-based; settings: read-out: Activity; procedure, shortened: as §2
[9] = Cytotoxicity against human Raji cells assessed as cell viability at 0.32 nmol after 48 hrs by trypan blue staining; type: cell-based; settings: read-out: Activity; procedure, shortened: as §2

Structure (SMILES)	Activity (Raji [1]) [%]	Activity (Raji [2]) [%]	Activity (Raji [3]) [%]	Activity (Raji [4]) [%]	IC50 [5] [molar ratio]	viability at 48 h, 32 nmol [6] [%]	viability at 48 h, 16 nmol [7] [%]	viability at 48 h, 3.2 nmol [8] [%]	viability at 48 h, 0.32 nmol [9] [%]
CCC(C)C(=O)c1c(O)c2c(c3c(-c4ccccc4)cc(=O)oc13)OC(C(C)(C)O)C2 (stereo not given) [BRASIMARIN B]	0	32.6	71.6	92.5	342	70	> 80	> 80	> 80
CCCc1cc(=O)oc2c3c(c4c(c12)OC(C)(C)C=C4)O[C@H](C)[C@@H](C)[C@@H]3O [CALANOLIDE A]	0	27.7	66.6	92.5	290	60	> 80	> 80	> 80
CC1(C)C=Cc2c(O)c(C(=O)c3ccccc3)c3oc(=O)cc(-c4ccccc4)c3c2O1 [CALANONE]	0	32.3	73.1	93.3	347	70	> 80	> 80	> 80
CC(C)=CCc1c2c(c3oc(=O)cc(-c4ccccc4)c3c1O)C(=O)[C@H](C)[C@@H](C)O2 [BRASIMARIN C]	0	33.3	70.2	93.8	348	70	> 80	> 80	> 80
CCCc1cc(=O)oc2c(C(=O)C(C)CC)c(O)c(CC=C(C)C)c(O)c12 (stereo not given)	0	13.7	50.6	84.2	170	60	> 80	> 80	> 80
CCCc1cc(=O)oc2c3c(c4c(c12)OC(C)(C)C=C4)O[C@H](C)[C@H](C)[C@@H]3O [CALANOLIDE C]	0	35.1	74	94.3	351	70	> 80	> 80	> 80
CCCc1cc(=O)oc2c(C(=O)c3ccccc3)c(O)c3c(c12)OC(C)(C)C=C3 [BRASIMARIN A]	0	33.3	72.1	93.8	349	70	> 80	> 80	> 80
CC1=C(/C=C/C(C)=C/C=C/C(C)=C/C=C/C=C(C)/C=C/C=C(C)/C=C/C2=C(C)CCCC2(C)C)C(C)(C)CCC1 [BETA CAROTENE]	9.1			100	400				
C/C=C(\C)C(=O)c1c(OC)c2c(c3c(CCC)cc(=O)oc13)OC(C)(C)C=C2	0	19.5	62.5	90.8	268	60	> 80	> 80	> 80
